# Data: ChEMBL document CHEMBL1158040, “Biological activities and 3D QSAR studies of a series of Delisea pulchra (cf. fimbriata) derived natural products” (J Nat Prod, 2006)
# Active and inactive are the calls of the source. No cut-off for these calls is given here.
# Assays:
# Lu1 = assay: Cytotoxicity against human Lu1 cells; assay type: functional; conditions: read-out: ED50 (the source's name)
# KB [1] = assay: Cytotoxicity against human KB cells; assay type: functional; conditions: read-out: ED50 (the source's name)
# KB [2] = assay: Cytotoxicity against vinblastine-sensitive human KB cells; assay type: functional; conditions: read-out: ED50 (the source's name)
# KB [3] = assay: Cytotoxicity against vinblastine-resistant human KB cells; assay type: functional; conditions: read-out: ED50 (the source's name)
# How it was run: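 The vinblastine-resistant KB-V1 line was tested both with and without added vinblastine in the cultured tumour-cell cytotoxicity panel. Results are reported as ED50.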
# LNCaP = assay: Cytotoxicity against human LNCAP cells; assay type: functional; conditions: read-out: ED50 (the source's name)
# ZR-75-1 = assay: Cytotoxicity against human ZR-75-1 cells; assay type: functional; conditions: read-out: ED50 (the source's name)
# Escherichia coli [4] = assay: Antimicrobial activity against Escherichia coli at 10 ug; assay type: functional, organism-based
# How it was run: (§1)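 Direct bioautography: each compound is spotted onto TLC plates and the solvent evaporated. The test organism is then grown directly on the plate. Growth inhibition is scored at the spot as active (+) or very active (++). Where a number is given, it is the radius in mm of the inhibition zone around the spot.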
# Escherichia coli [5] = assay: Antimicrobial activity against Escherichia coli at 5 ug; assay type: functional, organism-based; how it was run: as §1
# Escherichia coli [6] = assay: Antimicrobial activity against Escherichia coli at 1 ug; assay type: functional, organism-based; how it was run: as §1
# Escherichia coli [7] = assay: Antimicrobial activity against Escherichia coli at 0.1 ug; assay type: functional, organism-based; how it was run: as §1
# Micrococcus luteus [8] = assay: Antimicrobial activity against Micrococcus luteus at 10 ug; assay type: functional, organism-based; how it was run: as §1
# Micrococcus luteus [9] = assay: Antimicrobial activity against Micrococcus luteus at 5 ug; assay type: functional, organism-based; how it was run: as §1
# Micrococcus luteus [10] = assay: Antimicrobial activity against Micrococcus luteus at 1 ug; assay type: functional, organism-based; how it was run: as §1
# Micrococcus luteus [11] = assay: Antimicrobial activity against Micrococcus luteus at 0.1 ug; assay type: functional, organism-based; how it was run: as §1
# Bacillus subtilis [12] = assay: Antimicrobial activity against Bacillus subtilis at 10 ug; assay type: functional, organism-based; how it was run: as §1
# Bacillus subtilis [13] = assay: Antimicrobial activity against Bacillus subtilis at 5 ug; assay type: functional, organism-based; how it was run: as §1
# Bacillus subtilis [14] = assay: Antimicrobial activity against Bacillus subtilis at 1 ug; assay type: functional, organism-based; how it was run: as §1
# Bacillus subtilis [15] = assay: Antimicrobial activity against Bacillus subtilis at 0.1 ug; assay type: functional, organism-based; how it was run: as §1
# Penicillium oxalicum [16] = assay: Antimicrobial activity against Penicillium oxalicum at 10 ug; assay type: functional; conditions: for zone of inhibition at 10 µg/disc: read-out: IZ; how it was run: as §1
# Penicillium oxalicum [17] = assay: Antimicrobial activity against Penicillium oxalicum at 5 ug; assay type: functional; conditions: for zone of inhibition at 5 µg/disc: read-out: IZ; how it was run: as §1
# Penicillium oxalicum [18] = assay: Antimicrobial activity against Penicillium oxalicum at 1 ug; assay type: functional; conditions: for zone of inhibition at 1 µg/disc: read-out: IZ; how it was run: as §1
# Penicillium oxalicum [19] = assay: Antimicrobial activity against Penicillium oxalicum at 0.1 ug; assay type: functional; conditions: for zone of inhibition at 0.1 µg/disc: read-out: IZ; how it was run: as §1
# Plasmodium falciparum = assay: Antimalarial activity against chloroquine-sensitive Plasmodium falciparum D6 at 10 ug/ml; assay type: functional
# [20] = molecular target: Human immunodeficiency virus type 1 reverse transcriptase (Human immunodeficiency virus 1) (UniProt Q72547); assay: Inhibition of HIV1 RT at 200 uM
# How it was run: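 HIV-1 reverse transcriptase inhibition was measured in an ELISA-based system.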
# [21] = Inhibition of TK assessed as residual activity at 200 ug/ml
# How it was run: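 The enzyme was tyrosine kinase p56lck, with test compounds at 200 μg/mL. The read-out is the remaining enzyme activity.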
# Penicillium oxalicum [22] = assay: Antimicrobial activity against Penicillium oxalicum at 0.01 ug; assay type: functional; how it was run: as §1
SMILES,EC50 (Lu1) [µg/mL],EC50 (KB [1]) [µg/mL],EC50 (KB [2]) [µg/mL],EC50 (KB [3]) [µg/mL],EC50 (LNCaP) [µg/mL],Activity (Escherichia coli [4]),Activity (Escherichia coli [5]),Activity (Escherichia coli [6]),Activity (Escherichia coli [7]),Activity (Micrococcus luteus [8]),Activity (Micrococcus luteus [9]),Activity (Micrococcus luteus [10]),Activity (Micrococcus luteus [11]),Activity (Bacillus subtilis [12]),Activity (Bacillus subtilis [13]),Activity (Bacillus subtilis [14]),Activity (Bacillus subtilis [15]),zone of inhibition at 10 µg/disc (Penicillium oxalicum [16]) [mm],zone of inhibition at 5 µg/disc (Penicillium oxalicum [17]) [mm],zone of inhibition at 1 µg/disc (Penicillium oxalicum [18]) [mm],also measured
CCCCC1=C(Br)C(OC)(C(Br)Br)OC1=O (centres undefined),> 20,7.6,10.5,8,6.6,Active,Active,Active,inactive,Active,Active,Active,inactive,inactive,inactive,inactive,inactive,,,,EC50 (ZR-75-1): 6.7 µg/mL; Activity (Penicillium oxalicum [16]): inactive; Activity (Penicillium oxalicum [17]): inactive; Activity (Penicillium oxalicum [18]): inactive; Activity (Penicillium oxalicum [19]): inactive; Activity (Plasmodium falciparum): >50%; Activity [20]: inactive
CCC[C@@H](O)C1=C(Br)[C@](CI)(OC)OC1=O,> 20,> 20,> 20,> 20,9.1,Active,Active,inactive,inactive,Active,Active,inactive,inactive,Active,inactive,inactive,inactive,6,6,2,EC50 (ZR-75-1): 6.4 µg/mL; Activity (Penicillium oxalicum [19]): inactive; Activity (Plasmodium falciparum): >50%; Activity [20]: inactive; Activity [21]: 55.7%
CCC[C@@H](O)C1=C(Br)/C(=C\Cl)OC1=O,,,,,,,,,,,,,,,,,,,,,Activity [21]: 1.6%
CCN(CC)CCCC(C)Nc1ccnc2cc(Cl)ccc12 (centres undefined) [CHLOROQUINE],,17.4,,,,,,,,,,,,,,,,,,,
CCC[C@@H](O)C1=C(Br)/C(=C\I)OC1=O,,,,,,,,,,,,,,,,,,,,,Activity [21]: 5.8%
CCC[C@@H](OC(C)=O)C1=C(Br)[C@](C)(OC)OC1=O,> 20,3.9,5.6,4.7,3.6,inactive,inactive,inactive,inactive,Active,Active,inactive,inactive,Active,Active,inactive,inactive,16,12,8,EC50 (ZR-75-1): 4 µg/mL; Activity (Penicillium oxalicum [19]): inactive; Activity (Plasmodium falciparum): >50%; Activity [20]: inactive; Activity [21]: 86%
CCC[C@@H](O)C1=C(Br)[C@@](CI)(OC)OC1=O,,,,,,Active,Active,inactive,inactive,Active,Active,inactive,inactive,Active,Active,inactive,inactive,14,16,10,Activity (Penicillium oxalicum [19]): inactive; Activity [21]: 77.2%
CCC[C@@H](OC(C)=O)C1=C(Br)/C(=C\Br)OC1=O [ACETOXYFIMBROLIDE],,,,,,inactive,inactive,inactive,inactive,Active,Active,Active,Active,Active,Active,Active,inactive,18,22,14,zone of inhibition at 0.1 µg/disc (Penicillium oxalicum [19]): 6 mm; Activity (Penicillium oxalicum [22]): inactive
CCC[C@@H](O)C1=C(Br)/C(=C\Br)OC1=O [HYDROXYFIMBROLIDE],0.6,0.5,0.2,1.1,< 0.1,Active,Active,Active,,Active,Active,Active,inactive,Active,Active,Active,Active,28,31,21,EC50 (ZR-75-1): 0.3 µg/mL; zone of inhibition at 0.1 µg/disc (Penicillium oxalicum [19]): 6 mm; Activity (Plasmodium falciparum): >50%; Activity [20]: inactive; Activity (Penicillium oxalicum [22]): inactive
CCC[C@@H](OC(C)=O)C1=C(Br)[C@@](C)(OC)OC1=O,> 20,5.4,10.7,2.8,1.7,inactive,inactive,inactive,inactive,Active,Active,Active,inactive,inactive,inactive,inactive,inactive,8,6,3,EC50 (ZR-75-1): 2.4 µg/mL; Activity (Penicillium oxalicum [19]): inactive; Activity (Plasmodium falciparum): >50%; Activity [20]: inactive
